In ChEMBL document CHEMBL1128288, “7-Azetidinylquinolones as antibacterial agents. 3. Synthesis, properties and structure-activity relationships of the stereoisomers containing a 7-(3-amino-2-methyl-1-azetidinyl) moiety” (J Med Chem, 1995):
≈ marks a conversion by molar mass, not a printed value.

Assays:
[1] = Solubility at pH 7.4 buffer.; type: physicochemical
How it was run: (§1)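 Excess solid was shaken 24 h at 25 °C in water or in 0.05 M phosphate buffer pH 7.4, then filtered (0.22 µm) with the first portion discarded. The filtrate was diluted with 0.1 N HCl or NaOH and measured spectrophotometrically at the compound's absorbance maximum.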

[2] = Solubility in water was determined at 25 degrees Centigrade; type: physicochemical; how it was run: as §1
[3] = tested on: Bacillus cereus; test: In vitro antibacterial activity measured as minimum inhibitory concentration was evaluated on Bacillus cereus ATCC 11778 (Bc).; type: functional
How it was run: (§2)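 Serial 2-fold agar dilution in Mueller Hinton medium, run side by side with reference quinolones. Inoculum 10^5 cfu/mL; compound range 0.007–16 µg/mL.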

[4] = tested on: Bacillus subtilis; test: In vitro antibacterial activity measured as minimum inhibitory concentration was evaluated on Bacillus subtilis ATCC 6633(Bs).; type: functional; how it was run: as §2
[5] = tested on: Enterobacter cloacae; test: In vitro antibacterial activity measured as minimum inhibitory concentration, was evaluated on Enterobacter cloacae ATCC 23355 (Ecl).; type: functional
[6] = tested on: Klebsiella pneumoniae; test: In vitro antibacterial activity measured as minimum inhibitory concentration was evaluated on klebsiella pneumoniae ATCC 10031 (Kp).; type: functional
How it was run: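 Serial 2-fold agar dilution in Mueller Hinton medium, run side by side with reference quinolones.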

[7] = tested on: Proteus vulgaris; test: In vitro antibacterial activity measured as minimum inhibitory concentration was evaluated on proteus vulgaris ATCC 8427 (Pv).; type: functional; how it was run: as §2
[8] = tested on: Pseudomonas aeruginosa; test: In vitro antibacterial activity measured as minimum inhibitory concentration was evaluated on Pseudomonas aeruginosa ATCC 10145 (Pa).; type: functional; how it was run: as §2
[9] = tested on: Staphylococcus aureus; test: In vitro antibacterial activity measured as minimum inhibitory concentration was evaluated on Staphylococcus aureus ATCC 25178 (Sa).; type: functional; how it was run: as §2
[10] = tested on: Staphylococcus epidermidis; test: In vitro antibacterial activity measured as minimum inhibitory concentration was evaluated on Staphylococcus epidermidis ATCC 155-1 (Se).; type: functional; how it was run: as §2
[11] = tested on: Enterococcus faecalis; test: In vitro antibacterial activity measured as minimum inhibitory concentration was evaluated on Streptococcus faecalis ATCC 10541 (Sf).; type: functional; how it was run: as §2
[12] = tested on: Escherichia coli; test: In vitro antibacterial activity measured as minimum inhibitory concentration, was evaluated on Escherichia coli ATCC 23559(Ec).; type: functional; how it was run: as §2
[13] = tested on: Morganella morganii; test: In vitro antibacterial activity measured as minimum inhibitory concentration was evaluated on morganella morganii ATCC 8019 (Mm).; type: functional; how it was run: as §2
[14] = mouse, in vivo, po, 50 mg/kg
[15] = tested on: Pseudomonas aeruginosa; test: In vivo efficacy as ED50 against Pseudomonas aeruginosa HS-116 by oral administration in mice.; type: functional
How it was run: (§3)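 Mice, 4 groups of 10, infected intraperitoneally with slightly more than the LD100 of the organism. A single oral dose was given immediately after infection, with four doses (one per group) chosen from in vitro activity. Survival was scored after one week. ED50 (total dose, mg/kg, protecting 50%) was interpolated among group survival rates.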

[16] = tested on: Staphylococcus aureus; test: In vivo efficacy as ED50 against Staphylococcus aureus HS-93 by oral administration in mice.; type: functional; conditions: Staphylococcus aureus, po; read-out: ED50; how it was run: as §3
[17] = tested on: Escherichia coli; test: In vivo efficacy as ED50 against Escherichia coli HM-42 by oral administration in mice.; type: functional; how it was run: as §3
[18] = Bacillus cereus, ATCC 11778, read-out: MIC
[19] = Bacillus subtilis, ATCC 6633, read-out: MIC
[20] = Enterobacter cloacae, ATCC 23355, read-out: MIC
[21] = Klebsiella pneumoniae, ATCC 10031, read-out: MIC
[22] = Proteus vulgaris, ATCC 8427, read-out: MIC
[23] = Pseudomonas aeruginosa, ATCC 10145, read-out: MIC
[24] = Staphylococcus aureus, ATCC 25178, read-out: MIC
[25] = Staphylococcus epidermidis, ATCC 155-1, read-out: MIC
[26] = Enterococcus faecalis, ATCC 10541, read-out: MIC
[27] = Escherichia coli, ATCC 23559, read-out: MIC
[28] = Morganella morganii, ATCC 8019, read-out: MIC
[29] = Pseudomonas aeruginosa, po, read-out: ED50
[30] = Escherichia coli, po, read-out: ED50

Row | solubility [1] [µg/mL] | solubility [2] [µg/mL] | MIC [3, 18] [µg/mL] | MIC [4, 19] [µg/mL] | MIC [5, 20] [µg/mL] | MIC [6, 21] [µg/mL] | MIC [7, 22] [µg/mL] | MIC [8, 23] [µg/mL] | MIC [9, 24] [µg/mL] | MIC [10, 25] [µg/mL] | MIC [11, 26] [µg/mL] | MIC [12, 27] [µg/mL] | MIC [13, 28] [µg/mL] | AUC [14] [ng·h/mL] | Compound | ED50 [15, 29] [mg/kg] | ED50 [16] [mg/kg] | ED50 [17, 30] [mg/kg] | other results
1 | > 500 | > 500 | 16 (≈ 33.7 µM) | 1 (≈ 2.11 µM) | 2 (≈ 4.22 µM) | 8 (≈ 16.9 µM) | 8 (≈ 16.9 µM) | 16 (≈ 33.7 µM) | 4 (≈ 8.43 µM) | 8 (≈ 16.9 µM) | 16 (≈ 33.7 µM) | 2 (≈ 4.22 µM) | 4 (≈ 8.43 µM) | 19200 | C[C@H](N)C(=O)N[C@@H](C)C(=O)N[C@@H]1CN(c2nc3c(cc2F)c(=O)c(C(=O)O)cn3C2CC2)[C@H]1C |  |  |  | 
2 | > 500 | > 500 | 0.12 (≈ 0.269 µM) | 0.12 (≈ 0.269 µM) | 0.12 (≈ 0.269 µM) | 0.06 (≈ 0.135 µM) | 0.25 (≈ 0.561 µM) | 8 (≈ 18 µM) | 0.25 (≈ 0.561 µM) | 0.25 (≈ 0.561 µM) | 2 (≈ 4.49 µM) | 0.06 (≈ 0.135 µM) | 0.25 (≈ 0.561 µM) | 24900 | CC(C)C[C@H](N)C(=O)N[C@@H]1CN(c2nc3c(cc2F)c(=O)c(C(=O)O)cn3C2CC2)[C@H]1C | 63 | 9.4 | 2 | 
3 | 386 (≈ 957 µM) | 495 (≈ 1230 µM) | 0.5 (≈ 1.24 µM) | 0.12 (≈ 0.297 µM) | 0.25 (≈ 0.62 µM) | 0.5 (≈ 1.24 µM) | 2 (≈ 4.96 µM) | 8 (≈ 19.8 µM) | 0.25 (≈ 0.62 µM) | 1 (≈ 2.48 µM) | 1 (≈ 2.48 µM) | 0.25 (≈ 0.62 µM) | 2 (≈ 4.96 µM) | 400 | C[C@@H](N)C(=O)N[C@@H]1CN(c2nc3c(cc2F)c(=O)c(C(=O)O)cn3C2CC2)[C@H]1C |  |  |  | 
4 |  |  |  |  |  |  |  |  |  |  |  |  |  | 13600 | C[C@@H]1[C@@H](N)CN1c1c(F)cc2c(=O)c(C(=O)O)cn(C3CC3)c2c1F (stereo in doubt; 22b) |  | 12.2 |  | MIC [3]: 0.5 µg/mL (≈ 1.43 µM); MIC [4]: 0.12 µg/mL (≈ 0.344 µM); MIC [5]: 0.25 µg/mL (≈ 0.716 µM); MIC [6]: 0.12 µg/mL (≈ 0.344 µM); ED50 [15]: 65 mg/kg; ED50 [17]: 10.2 mg/kg; MIC [7]: 0.5 µg/mL (≈ 1.43 µM); MIC [8]: 4 µg/mL (≈ 11.5 µM); MIC [9]: 0.25 µg/mL (≈ 0.716 µM); MIC [10]: 0.25 µg/mL (≈ 0.716 µM); MIC [11]: 2 µg/mL (≈ 5.73 µM); MIC [12]: 0.25 µg/mL (≈ 0.716 µM); MIC [13]: 0.25 µg/mL (≈ 0.716 µM)
5 | > 500 | > 500 | 1 (≈ 2.48 µM) | 0.12 (≈ 0.297 µM) | 0.12 (≈ 0.297 µM) | 0.06 (≈ 0.149 µM) | 1 (≈ 2.48 µM) | 8 (≈ 19.8 µM) | 0.5 (≈ 1.24 µM) | 0.5 (≈ 1.24 µM) | 8 (≈ 19.8 µM) | 0.12 (≈ 0.297 µM) | 0.5 (≈ 1.24 µM) | 28800 | C[C@H](N)C(=O)N[C@@H]1CN(c2nc3c(cc2F)c(=O)c(C(=O)O)cn3C2CC2)[C@H]1C |  |  |  | 
6 | > 500 | > 500 | 0.5 (≈ 0.995 µM) | 0.25 (≈ 0.498 µM) | 1 (≈ 1.99 µM) | 0.25 (≈ 0.498 µM) | 8 (≈ 15.9 µM) | 16 (≈ 31.8 µM) | 0.5 (≈ 0.995 µM) | 0.5 (≈ 0.995 µM) | 4 (≈ 7.96 µM) | 0.5 (≈ 0.995 µM) | 4 (≈ 7.96 µM) |  | CCC[C@H](N)C(=O)N[C@@H]1CN(c2cc3c(cc2F)c(=O)c(C(=O)O)cn3-c2ccc(F)cc2F)[C@H]1C |  |  |  | 
7 |  |  | 0.25 (≈ 0.741 µM) | 0.12 (≈ 0.356 µM) | 0.12 (≈ 0.356 µM) | 0.06 (≈ 0.178 µM) | 0.5 (≈ 1.48 µM) | 2 (≈ 5.93 µM) | 0.25 (≈ 0.741 µM) | 0.25 (≈ 0.741 µM) | 2 (≈ 5.93 µM) | 0.12 (≈ 0.356 µM) | 0.12 (≈ 0.356 µM) | 21000 | CCn1cc(C(=O)O)c(=O)c2cc(F)c(N3C[C@H](N)[C@H]3C)c(F)c21 | 60 | 5.9 | 3.9 | 
8 |  |  | 0.015 (≈ 0.0412 µM) | 0.015 (≈ 0.0412 µM) | 0.015 (≈ 0.0412 µM) | 0.015 (≈ 0.0412 µM) | 0.06 (≈ 0.165 µM) | 0.12 (≈ 0.329 µM) | 0.015 (≈ 0.0412 µM) | 0.015 (≈ 0.0412 µM) | 0.12 (≈ 0.329 µM) | 0.015 (≈ 0.0412 µM) | 0.015 (≈ 0.0412 µM) | 11400 | C[C@@H]1[C@@H](N)CN1c1c(F)c(N)c2c(=O)c(C(=O)O)cn(C3CC3)c2c1F | 96 | 11.4 | 4.1 | 
